Results: ChEMBL document CHEMBL1914368, “Imidazo[1,5-a]quinoxalines as irreversible BTK inhibitors for the treatment of rheumatoid arthritis” (Bioorg Med Chem Lett, 2011)

How the values were obtained:
[1] = Inhibition of anti-IgM-stimulated human B cell proliferation assessed as [3H]thymidine incorporation preincubated for 30 mins measured after 3 days; assay type: functional, cell-based; settings: Homo sapiens, B-cell; read-out: IC50
[2] = target: T1, Aryl hydrocarbon receptor (Mus musculus, UniProt P30561); assay: Agonist activity at Ah receptor in genetically engineered mouse cells expressing firefly luciferase gene by CALUX transactivational assay; assay type: functional
T1 sequence (P30561 whole entry): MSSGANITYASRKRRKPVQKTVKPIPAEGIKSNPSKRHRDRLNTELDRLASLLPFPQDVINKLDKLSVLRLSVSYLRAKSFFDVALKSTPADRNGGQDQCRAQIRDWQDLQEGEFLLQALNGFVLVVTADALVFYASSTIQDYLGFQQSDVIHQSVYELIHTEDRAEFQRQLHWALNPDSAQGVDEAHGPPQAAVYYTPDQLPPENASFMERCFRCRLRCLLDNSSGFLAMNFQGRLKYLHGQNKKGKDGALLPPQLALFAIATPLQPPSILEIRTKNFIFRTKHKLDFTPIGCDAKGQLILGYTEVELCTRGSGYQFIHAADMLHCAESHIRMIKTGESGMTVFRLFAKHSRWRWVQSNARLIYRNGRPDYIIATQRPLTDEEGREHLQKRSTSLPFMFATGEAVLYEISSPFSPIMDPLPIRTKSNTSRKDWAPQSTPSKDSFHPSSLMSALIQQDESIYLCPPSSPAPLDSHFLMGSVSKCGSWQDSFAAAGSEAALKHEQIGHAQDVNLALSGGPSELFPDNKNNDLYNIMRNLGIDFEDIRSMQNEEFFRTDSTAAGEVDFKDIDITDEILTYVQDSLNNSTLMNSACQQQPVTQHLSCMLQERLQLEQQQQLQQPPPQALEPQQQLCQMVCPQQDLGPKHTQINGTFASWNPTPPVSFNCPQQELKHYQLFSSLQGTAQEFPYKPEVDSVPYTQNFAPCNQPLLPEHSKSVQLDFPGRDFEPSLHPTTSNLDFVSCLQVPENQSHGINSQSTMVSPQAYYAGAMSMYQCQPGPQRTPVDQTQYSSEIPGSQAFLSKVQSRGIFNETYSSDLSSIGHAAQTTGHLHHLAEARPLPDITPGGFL

[3] = target: Tyrosine-protein kinase Lyn (Homo sapiens, UniProt P07948); assay: Inhibition of LYN-A expressed in Sf9 cells preincubated for 60 mins measured after 60 mins by TR-FRET Assay
How it was run: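 The compound was pre-incubated with the kinase before the enzymatic reaction was started. IC50 values are averages of two or more determinations.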

[4] = target: T2, Tyrosine-protein kinase Lck (Homo sapiens, UniProt P06239); assay: Inhibition of C-terminal His6-tagged human full-length LCK expressed in Sf9 cells preincubated for 60 mins measured after 60 mins by TR-FRET Assay
[5] = AUC (0 to infinity) in mouse at 2 mg/kg, iv; assay type: ADME, organism-based; set-up: time infinity, dose 2 mg/kg, route intravenous; settings: plasma
[6] = AUC (0 to infinity) in mouse at 10 mg/kg, po; assay type: ADME, organism-based; set-up: time infinity, dose 10 mg/kg, route oral; settings: plasma
[7] = Volume of distribution at steady state in mouse at 2 mg/kg, iv; assay type: ADME, organism-based; set-up: dose 2 mg/kg, route intravenous; settings: in vivo, read-out: Vdss
How it was run: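 Mouse pharmacokinetics from single dosing at 2 mg/kg iv and 10 mg/kg po. The study derived AUC, T1/2, clearance, Vss, Tmax, Cmax and oral bioavailability (%F) from the paired iv and po arms.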

[8] = target: Ephrin type-B receptor 3 (Homo sapiens) (UniProt P54753); assay: (§1) Inhibition of EPHB3 relative to control; settings: concentration not given here
Ephrin type-B receptor 3 = Ephrin type-B receptor 3 (Homo sapiens, UniProt P54753); assay: as §1
[9] = Cmax in mouse at 10 mg/kg, po; assay type: ADME, organism-based; set-up: dose 10 mg/kg, route oral; settings: in vivo
[10] = target: Protein-tyrosine kinase 6 (Homo sapiens) (UniProt Q13882); assay: Inhibition of BRK relative to control; settings: concentration not given here
Sequence of Protein-tyrosine kinase 6 (Homo sapiens) (Q13882 whole entry, looked up): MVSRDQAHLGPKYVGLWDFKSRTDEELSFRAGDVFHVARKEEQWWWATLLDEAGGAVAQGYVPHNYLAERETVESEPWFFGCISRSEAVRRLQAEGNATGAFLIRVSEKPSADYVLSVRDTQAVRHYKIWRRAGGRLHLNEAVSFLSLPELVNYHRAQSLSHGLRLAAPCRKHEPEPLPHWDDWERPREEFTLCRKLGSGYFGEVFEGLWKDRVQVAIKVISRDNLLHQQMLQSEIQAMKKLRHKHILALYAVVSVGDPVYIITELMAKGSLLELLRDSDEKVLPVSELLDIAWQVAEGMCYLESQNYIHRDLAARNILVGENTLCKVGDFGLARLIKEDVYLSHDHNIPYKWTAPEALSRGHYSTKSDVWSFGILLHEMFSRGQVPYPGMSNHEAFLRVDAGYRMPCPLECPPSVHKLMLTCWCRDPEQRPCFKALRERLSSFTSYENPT

[11] = target: Tyrosine-protein kinase ABL1 (Homo sapiens, UniProt P00519); assay: Inhibition of Abl1 relative to control
[12] = target: Tyrosine-protein kinase ABL2 (Homo sapiens) (UniProt P42684); assay: Inhibition of ABL2 relative to control; settings: concentration not given here
Sequence of Tyrosine-protein kinase ABL2 (Homo sapiens) (P42684 whole entry): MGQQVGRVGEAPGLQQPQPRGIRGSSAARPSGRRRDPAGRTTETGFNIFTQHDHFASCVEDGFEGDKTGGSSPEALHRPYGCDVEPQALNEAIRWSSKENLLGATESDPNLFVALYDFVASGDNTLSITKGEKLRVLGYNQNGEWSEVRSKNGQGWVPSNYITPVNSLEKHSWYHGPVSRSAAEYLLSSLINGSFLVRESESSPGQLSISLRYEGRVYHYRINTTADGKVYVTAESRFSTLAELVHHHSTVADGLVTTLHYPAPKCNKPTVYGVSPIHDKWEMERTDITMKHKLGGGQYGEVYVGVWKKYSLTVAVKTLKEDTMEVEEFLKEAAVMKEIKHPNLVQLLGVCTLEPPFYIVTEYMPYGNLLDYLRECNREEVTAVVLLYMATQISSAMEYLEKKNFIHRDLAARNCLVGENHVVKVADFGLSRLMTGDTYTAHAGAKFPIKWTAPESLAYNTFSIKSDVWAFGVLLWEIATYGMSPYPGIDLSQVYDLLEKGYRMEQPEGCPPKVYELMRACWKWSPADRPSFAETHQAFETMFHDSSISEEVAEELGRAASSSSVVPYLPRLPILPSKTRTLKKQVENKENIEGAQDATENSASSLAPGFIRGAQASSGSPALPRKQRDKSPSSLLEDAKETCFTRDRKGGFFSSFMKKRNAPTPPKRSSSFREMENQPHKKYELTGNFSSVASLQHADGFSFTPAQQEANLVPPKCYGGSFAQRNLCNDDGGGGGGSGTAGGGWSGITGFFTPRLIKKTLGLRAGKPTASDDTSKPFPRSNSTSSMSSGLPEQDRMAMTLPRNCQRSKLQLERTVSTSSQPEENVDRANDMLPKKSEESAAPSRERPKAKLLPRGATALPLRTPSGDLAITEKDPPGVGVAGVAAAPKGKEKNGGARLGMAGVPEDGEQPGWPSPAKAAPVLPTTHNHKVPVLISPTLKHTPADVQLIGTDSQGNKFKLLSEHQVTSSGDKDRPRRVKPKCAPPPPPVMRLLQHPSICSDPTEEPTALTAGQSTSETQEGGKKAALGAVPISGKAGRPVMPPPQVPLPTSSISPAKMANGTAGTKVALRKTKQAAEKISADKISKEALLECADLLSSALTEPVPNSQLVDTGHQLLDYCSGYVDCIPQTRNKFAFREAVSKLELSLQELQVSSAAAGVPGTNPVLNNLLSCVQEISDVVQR

[13] = target: Cytoplasmic tyrosine-protein kinase BMX (Homo sapiens) (UniProt P51813); assay: Inhibition of BMX relative to control; settings: concentration not given here
[14] = target: Serine/threonine-protein kinase Chk2 (Homo sapiens) (UniProt O96017); assay: Inhibition of CHEK2 relative to control; settings: concentration not given here
[15] = target: Tyrosine-protein kinase CSK (Homo sapiens) (UniProt P41240); assay: Inhibition of CSK relative to control; settings: concentration not given here
[16] = target: Receptor tyrosine-protein kinase erbB-2 (Homo sapiens) (UniProt P04626); assay: Inhibition of HER2 relative to control; settings: concentration not given here
[17] = target: Tyrosine-protein kinase Fgr (Homo sapiens) (UniProt P09769); assay: Inhibition of FGR relative to control; settings: concentration not given here
[18] = target: Vascular endothelial growth factor receptor 3 (Homo sapiens) (UniProt P35916); assay: Inhibition of FLT4 relative to control; settings: concentration not given here
[19] = target: Glycogen synthase kinase-3 beta (Homo sapiens) (UniProt P49841); assay: Inhibition of GSK3B relative to control; settings: concentration not given here
Sequence of Glycogen synthase kinase-3 beta (Homo sapiens) (P49841 whole entry, looked up): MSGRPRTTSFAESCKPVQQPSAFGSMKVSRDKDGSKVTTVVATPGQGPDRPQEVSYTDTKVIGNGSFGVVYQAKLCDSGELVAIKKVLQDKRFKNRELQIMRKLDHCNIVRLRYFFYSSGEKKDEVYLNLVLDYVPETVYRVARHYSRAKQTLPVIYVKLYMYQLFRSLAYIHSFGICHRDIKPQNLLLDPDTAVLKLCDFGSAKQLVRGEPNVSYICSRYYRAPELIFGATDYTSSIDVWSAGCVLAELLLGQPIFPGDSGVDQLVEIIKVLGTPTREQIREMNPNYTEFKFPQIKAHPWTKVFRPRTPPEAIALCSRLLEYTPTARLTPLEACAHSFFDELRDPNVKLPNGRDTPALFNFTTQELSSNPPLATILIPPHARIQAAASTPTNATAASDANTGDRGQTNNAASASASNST

[20] = target: Tyrosine-protein kinase ITK/TSK (Homo sapiens) (UniProt Q08881); assay: Inhibition of ITK relative to control; settings: concentration not given here
[21] = target: Vascular endothelial growth factor receptor 2 (Homo sapiens) (UniProt P35968); assay: Inhibition of KDR relative to control; settings: concentration not given here
Sequence of Vascular endothelial growth factor receptor 2 (Homo sapiens) (P35968 whole entry): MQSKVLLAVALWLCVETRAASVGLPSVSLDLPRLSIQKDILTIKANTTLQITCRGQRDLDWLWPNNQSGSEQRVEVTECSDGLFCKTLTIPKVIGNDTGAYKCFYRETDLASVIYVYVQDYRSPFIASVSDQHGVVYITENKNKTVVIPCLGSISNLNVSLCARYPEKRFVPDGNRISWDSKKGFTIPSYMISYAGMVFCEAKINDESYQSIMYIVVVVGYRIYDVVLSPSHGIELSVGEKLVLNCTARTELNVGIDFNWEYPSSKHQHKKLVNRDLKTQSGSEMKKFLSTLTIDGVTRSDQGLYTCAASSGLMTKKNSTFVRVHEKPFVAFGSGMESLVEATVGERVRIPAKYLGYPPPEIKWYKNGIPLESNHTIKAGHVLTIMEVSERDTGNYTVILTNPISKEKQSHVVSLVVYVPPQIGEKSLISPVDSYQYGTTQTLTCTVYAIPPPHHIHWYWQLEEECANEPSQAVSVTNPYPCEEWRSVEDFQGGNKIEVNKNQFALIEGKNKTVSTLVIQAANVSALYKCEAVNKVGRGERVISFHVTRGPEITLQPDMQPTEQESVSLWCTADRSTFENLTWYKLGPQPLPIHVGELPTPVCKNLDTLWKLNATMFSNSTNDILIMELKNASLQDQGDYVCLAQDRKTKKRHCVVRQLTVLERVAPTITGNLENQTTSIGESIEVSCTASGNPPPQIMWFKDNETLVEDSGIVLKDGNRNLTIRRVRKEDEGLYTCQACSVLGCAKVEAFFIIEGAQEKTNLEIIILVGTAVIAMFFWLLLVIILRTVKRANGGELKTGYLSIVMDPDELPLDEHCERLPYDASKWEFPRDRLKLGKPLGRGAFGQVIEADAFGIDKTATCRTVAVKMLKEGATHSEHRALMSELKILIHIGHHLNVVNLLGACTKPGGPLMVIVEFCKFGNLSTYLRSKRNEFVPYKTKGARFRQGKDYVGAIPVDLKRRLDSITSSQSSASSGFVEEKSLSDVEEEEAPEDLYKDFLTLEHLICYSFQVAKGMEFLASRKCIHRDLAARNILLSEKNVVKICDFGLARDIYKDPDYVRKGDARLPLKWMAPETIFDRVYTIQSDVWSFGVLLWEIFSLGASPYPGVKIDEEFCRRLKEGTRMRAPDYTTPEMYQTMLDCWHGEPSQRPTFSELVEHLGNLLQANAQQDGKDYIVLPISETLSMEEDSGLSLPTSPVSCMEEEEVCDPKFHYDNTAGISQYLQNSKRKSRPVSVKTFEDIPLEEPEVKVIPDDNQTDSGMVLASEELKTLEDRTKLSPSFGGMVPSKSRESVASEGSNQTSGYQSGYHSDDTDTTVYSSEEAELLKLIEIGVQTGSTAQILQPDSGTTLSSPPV

[22] = target: T2, Tyrosine-protein kinase Lck; assay: Inhibition of LCK relative to control; settings: concentration not given here
[23] = target: Mitogen-activated protein kinase 14 (Homo sapiens) (UniProt Q16539); assay: Inhibition of MAPK14 relative to control; settings: concentration not given here
[24] = target: Mitogen-activated protein kinase 8 (Homo sapiens) (UniProt P45983); assay: Inhibition of MAPK8 relative to control; settings: concentration not given here
[25] = target: Tyrosine-protein kinase Mer (Homo sapiens) (UniProt Q12866); assay: Inhibition of MERTK relative to control; settings: concentration not given here
[26] = target: Serine/threonine-protein kinase Nek2 (Homo sapiens) (UniProt P51955); assay: Inhibition of NEK2 relative to control; settings: concentration not given here
[27] = target: Platelet-derived growth factor receptor beta (Homo sapiens) (UniProt P09619); assay: Inhibition of PDGFRbeta relative to control; settings: concentration not given here
Sequence of Platelet-derived growth factor receptor beta (Homo sapiens) (P09619 whole entry): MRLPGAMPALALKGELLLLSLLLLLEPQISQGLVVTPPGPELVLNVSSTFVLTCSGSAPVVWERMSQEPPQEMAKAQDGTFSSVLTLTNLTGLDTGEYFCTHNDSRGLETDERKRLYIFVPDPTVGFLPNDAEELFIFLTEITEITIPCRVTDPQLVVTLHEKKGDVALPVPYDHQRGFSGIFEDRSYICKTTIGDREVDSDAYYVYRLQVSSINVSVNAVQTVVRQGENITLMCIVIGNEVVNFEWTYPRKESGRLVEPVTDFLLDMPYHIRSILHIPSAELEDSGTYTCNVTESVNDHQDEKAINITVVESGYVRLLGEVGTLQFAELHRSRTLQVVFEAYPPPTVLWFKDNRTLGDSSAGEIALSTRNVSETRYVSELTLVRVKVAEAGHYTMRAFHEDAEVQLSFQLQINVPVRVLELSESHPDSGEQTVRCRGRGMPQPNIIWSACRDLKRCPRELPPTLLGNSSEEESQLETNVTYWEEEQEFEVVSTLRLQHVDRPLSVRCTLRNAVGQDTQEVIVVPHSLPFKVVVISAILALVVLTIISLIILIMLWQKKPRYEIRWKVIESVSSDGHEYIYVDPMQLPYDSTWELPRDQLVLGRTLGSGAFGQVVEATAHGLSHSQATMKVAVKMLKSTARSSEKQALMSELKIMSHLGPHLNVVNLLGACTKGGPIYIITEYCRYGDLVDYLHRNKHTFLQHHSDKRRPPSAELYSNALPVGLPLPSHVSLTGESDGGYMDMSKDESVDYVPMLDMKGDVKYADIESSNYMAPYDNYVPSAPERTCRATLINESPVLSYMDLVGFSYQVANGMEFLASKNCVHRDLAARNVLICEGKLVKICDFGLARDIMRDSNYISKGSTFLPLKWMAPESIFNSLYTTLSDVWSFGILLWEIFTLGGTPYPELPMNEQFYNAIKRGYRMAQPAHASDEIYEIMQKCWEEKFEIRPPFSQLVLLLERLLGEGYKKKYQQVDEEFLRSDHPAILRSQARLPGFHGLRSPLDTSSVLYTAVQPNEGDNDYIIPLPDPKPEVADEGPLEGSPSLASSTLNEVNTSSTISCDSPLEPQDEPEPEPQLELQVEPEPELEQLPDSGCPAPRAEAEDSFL

[28] = target: 3-phosphoinositide-dependent protein kinase 1 (Homo sapiens) (UniProt O15530); assay: Inhibition of PDK1 relative to control; settings: concentration not given here
Sequence of 3-phosphoinositide-dependent protein kinase 1 (Homo sapiens) (O15530 whole entry, the tested form may be a part): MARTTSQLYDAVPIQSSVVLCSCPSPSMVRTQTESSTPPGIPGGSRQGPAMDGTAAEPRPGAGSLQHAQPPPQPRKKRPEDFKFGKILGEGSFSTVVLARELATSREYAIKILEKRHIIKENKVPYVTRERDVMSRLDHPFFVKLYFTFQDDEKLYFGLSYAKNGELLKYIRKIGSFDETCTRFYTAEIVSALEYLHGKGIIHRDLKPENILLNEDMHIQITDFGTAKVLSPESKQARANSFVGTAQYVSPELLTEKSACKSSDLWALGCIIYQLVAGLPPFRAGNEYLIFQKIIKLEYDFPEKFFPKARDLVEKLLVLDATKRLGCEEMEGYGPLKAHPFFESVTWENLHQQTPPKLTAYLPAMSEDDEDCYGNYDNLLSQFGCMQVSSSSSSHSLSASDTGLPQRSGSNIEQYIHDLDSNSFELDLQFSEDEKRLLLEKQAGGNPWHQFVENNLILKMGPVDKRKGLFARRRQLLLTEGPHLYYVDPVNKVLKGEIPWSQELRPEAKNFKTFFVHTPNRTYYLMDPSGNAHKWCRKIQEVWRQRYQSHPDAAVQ

[29] = target: Phosphatidylinositol 4-phosphate 3-kinase C2 domain-containing subunit alpha (Homo sapiens) (UniProt O00443); assay: Inhibition of PI3K-C2 alpha relative to control; settings: concentration not given here
[30] = target: Serine/threonine-protein kinase PLK1 (Homo sapiens) (UniProt P53350); assay: Inhibition of PLK1 relative to control; settings: concentration not given here
[31] = target: Focal adhesion kinase 1 (Homo sapiens) (UniProt Q05397); assay: Inhibition of PTK2 relative to control; settings: concentration not given here
[32] = target: Tyrosine-protein kinase Tec (Homo sapiens) (UniProt P42680); assay: Inhibition of TEC relative to control; settings: concentration not given here
[33] = target: Angiopoietin-1 receptor (Homo sapiens) (UniProt Q02763); assay: Inhibition of TEK relative to control; settings: concentration not given here

EC50 [2]: > 10000 nM
IC50 [3]: 353 nM
IC50 [4]: 755 nM
AUC(0-inf) [5]: 510 ng·h/mL
AUC(0-inf) [6]: 876 ng·h/mL
Vd [7]: 6.2 L/kg
inhibition [8]: 50%
IC50 (Ephrin type-B receptor 3): 350 nM
Cmax [9]: 220 ng/mL
inhibition [10]: -4%
IC50 [11]: 109 nM
inhibition [12]: 65%
inhibition [13]: 100%
inhibition [14]: 19%
inhibition [15]: 15%
inhibition [16]: 19%
inhibition [17]: 15%
inhibition [18]: 6%
inhibition [19]: 6%
inhibition [20]: 5%
inhibition [21]: 7%
inhibition [22]: 25%
inhibition [23]: 6%
inhibition [24]: -3%
inhibition [25]: 4%
inhibition [26]: 10%
inhibition [27]: 2%
inhibition [28]: 7%
inhibition [29]: 0%
inhibition [30]: 4%
inhibition [31]: -2%
inhibition [32]: 42%
inhibition [33]: 13%
Structure (SMILES): Cc1ccccc1Nc1nc2cc(F)c(N(C)C(=O)/C=C/CN(C)C)cc2n2cncc12
IC50 [1]: 3.41 nM
